High-throughput results as filed in PubChem BioAssay.
AF4-AF9 inh: inhibitors of AF4 peptide binding to AF9, primary screen, biochemical, AlphaScreen, biotin-AF4 peptide, FLAG-AF9, single point; inhibition, % at 10 µM; Protein AF-9 (Homo sapiens), P42568; AID 651704, 2012; actives 0.47% (n = 350,000);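 active = every replicate reaching a set inhibition limit, whatever the replicate mean, cut at about 25% in these data; inconclusive = mean inhibition reaches that limit but some replicates miss it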;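 also: 0% = plate neutral control median and 100% = total signal loss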
CaV13 FRET inh: Primary screen for inhibitors of IQ motif and Ca2+-dependent inactivation inhibitor domain binding in CACNA1D, Förster resonance energy transfer in living cells, …. inhibition, % at 12.3 µM. HEK cells, CFP/YFP FRET ICDI-IQ, plate reader, 10 min; percent FRET-ratio fall versus neutral wells. actives 0.098% (n = 340,000). AID 743397;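 active = mean replicate inhibition of at least 30% and at least 1% of replicates passing that level; inconclusive = only one of the two criteria is met; inactive = neither criterion is met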;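 also: 0% = median of the neutral control wells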
SIRT5 block: SIRT5 desuccinylase inhibitors, primary screen, biochemical, fluorescence imaging, single point, set 5; actives 1.1% (n = 330,000); Purified SirT5, succinyl-peptide AMC, trypsin-coupled fluorescence; NAD-dependent protein deacylase sirtuin-5, mitochondrial (Homo sapiens), Q9NXA8; inhibition, % at 15 µM; in the data active = inhibition above about 15%; inconclusive = no clear call, values can overlap the other calls
Target sequence (Q9NXA8 whole entry, looked up): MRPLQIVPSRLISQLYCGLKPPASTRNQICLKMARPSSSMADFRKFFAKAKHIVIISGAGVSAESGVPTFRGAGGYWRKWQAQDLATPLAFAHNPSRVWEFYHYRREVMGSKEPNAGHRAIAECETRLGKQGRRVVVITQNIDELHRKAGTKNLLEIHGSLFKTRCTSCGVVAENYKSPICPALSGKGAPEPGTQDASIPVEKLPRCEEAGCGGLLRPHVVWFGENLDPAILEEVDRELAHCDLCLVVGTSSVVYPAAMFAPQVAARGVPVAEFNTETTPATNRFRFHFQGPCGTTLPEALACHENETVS
S100A4 MyoIIA: inhibitors of S100A4-myosin IIA peptide binding, primary screen, biochemical, fluorescence polarization, TAMRA-MyoIIA peptide. Protein S100-A4 (Homo sapiens), P26447. actives 0.14% (n = 360,000). inhibition, % at 10.7 µM;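 active = mean inhibition of at least 70% across replicates, with every replicate also reaching that level; inconclusive = mean inhibition reaches 70% but some replicates fall short; inactive = mean inhibition below 70%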
Target sequence (P26447 whole entry, looked up): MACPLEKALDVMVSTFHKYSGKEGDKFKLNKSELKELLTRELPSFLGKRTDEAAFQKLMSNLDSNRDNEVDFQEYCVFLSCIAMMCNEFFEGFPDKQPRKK
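Compound dosing: one dose per compound; test system: human S100A4 monomer with TAMRA-labelled myosin IIA peptide; probe or stimulus: TAMRA-labelled myosin IIA heavy-chain peptide probe, 5 nM; medium: HEPES buffer with Ca2+, pH 7.2; schedule: 5 min incubation before reading; benchmarks: neutral control DMSO, positive control TFP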
DENV2 CPE rescue: inhibitors of DENV2 cytopathic effect, primary screen, cell-based, plate reader, single concentration | DENV2-infected cells, cytopathic effect rescue | CPE inhibition, % at 9.99 µM | actives 1.7% (n = 350,000) | AID 651640, 2012; in the data active = CPE inhibition above about 20%, passing the limit was not always enough; inconclusive = no clear call, values can overlap the other calls; tested in BHK-21 cells;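 also: 0% = median of neutral control wells and 100% = median of positive control wells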
Active calls of the source: *; ? = inconclusive; . = no result shown. Rows were chosen to be rich in hits. Some 2.7% of all compounds tested hit in one or more screens of this group.

SMILES	AF4-AF9 inh	CaV13 FRET inh	SIRT5 block	S100A4 MyoIIA	DENV2 CPE rescue
O=C(O)C[C@@H]1C[C@@H]2c3cc(NC(=O)Cc4ccncc4)ccc3O[C@@H]2[C@H](CO)O1	-1.9	.	-1.3	-3.2	-8.6
CCCC(=O)Nc1ccc2c(c1)OC[C@H](C)N(Cc1ccncc1)C[C@@H](C)[C@@H](OC)CN(C)C2=O	-1.8	.	1.6	-9.2	-0.5
CCNC(=O)[C@H]1[C@H](CO)[C@H]2Cn3c(ccc(-c4ccccc4)c3=O)[C@H]2N1C(=O)C1CC1	0.4	.	-13.9	-44.4	-1.1
O=C(CC(F)(F)F)N1C[C@H]2[C@@H](c3ccccc31)[C@@H](CO)N2C(=O)C1CCCC1	-2.5	.	-0.8	-4.8	-0.2
CC(=O)N[C@@H]1C[C@@H]2O[C@H](CO)CC[C@@H]2O[C@@H]1CCc1ccc(-c2ccc(F)cc2)cc1	1.4	.	.	-1.1	-2.0
COc1ccc(S(=O)(=O)N(C)C[C@H]2OCCCC[C@H](C)Oc3ccc(NC(=O)CCCN(C)C)cc3C(=O)N([C@H](C)CO)C[C@@H]2C)cc1	1.9	.	-6.3	17.9	-0.2
CCC(=O)N(C)C[C@@H]1Oc2ncc(C#Cc3ccccc3)cc2C(=O)N([C@H](C)CO)C[C@H]1C	0.6	.	1.0	0.1	19.4
O=C(NCCS(=O)(=O)NC1CCCCC1)c1ccccc1	-0.6	-5.5	-3.6	-1.9	-3.9
C[C@@H]1CN([C@H](C)CO)C(=O)c2cc(N(C)C)ccc2O[C@@H]1CN(C)C(=O)Nc1ccccc1	-0.6	.	0.3	0.3	-4.7
CCC(=O)N1[C@@H](CO)[C@@H]2c3ccccc3N(C(=O)Nc3ccc(Cl)cc3)C[C@@H]21	0.9	.	6.6	-2.1	-8.0
S=C1NC[C@H](Cc2ccccc2)N1CC1CCN(CCCCc2ccccc2)CC1	11.4	-10.5	-7.1	2.8	5.2
C/C(=N\NC(=O)c1nnn(-c2nonc2N)c1-c1ccccc1)c1cccnc1	-2.8	-3.2	-0.5	-3.6	96.4*
COc1ccc(CN(C)C[C@@H]2OCCCC[C@@H](C)Oc3ccc(NS(=O)(=O)c4ccc(Cl)cc4)cc3C(=O)N([C@@H](C)CO)C[C@H]2C)cc1	-5.4	.	6.5	17.9	34.1*
O=C(C[C@H]1C[C@H]2c3cc(NC(=O)C4CCC4)ccc3O[C@H]2[C@H](CO)O1)NCc1ccc(-c2ccccc2)cc1	-1.7	.	5.9	-3.4	-4.1
Cc1ccc(S(=O)(=O)Nc2ccc3c(c2)C(=O)N([C@@H](C)CO)C[C@H](C)[C@@H](CN(C)Cc2ccc(C(=O)O)cc2)OCCCC[C@H](C)O3)cc1	-4.8	.	-3.1	1.7	-4.3
CN(C)c1ccc(NC(=O)C2C3C=CC(C3)C2C(=O)O)cc1 (configuration not stated)	29.3*	-19.9	1.3	15.0	0.7
CCOC(=O)C1=C(COC(=O)Cc2ccccc2[N+](=O)[O-])NC(=O)NC1C (configuration not stated)	1.6	-11.7	.	-3.9	38.1*
O=C(NCc1ccccc1)[C@@H]1CCCN1C(=O)[C@@H](NS(=O)(=O)c1ccc(F)cc1F)c1ccccc1	.	-4.8	0.1	-2.3	14.2
Nc1ccc(Cc2ccc(N)c(C(=O)O)c2)cc1C(=O)O	-10.2	-6.8	45.4*	-2.3	.
COc1ccc(/C=C2/C(=O)N(c3nc4ccccc4s3)N=C2CSc2ccc(Cl)cc2)cc1	-3.1	-5.5	18.0*	-10.8	-5.9
COc1ccc(S(=O)(=O)Nc2ccc3c(c2)C(=O)N(C)C[C@H](OC)[C@H](C)CN[C@H](C)CO3)cc1	0.1	.	-3.2	13.0	-5.9
CC(=O)N(C[C@H]1N[C@H](CO)[C@H]1c1ccc(-c2cccnc2)cc1)C1CCCC1	-4.2	.	2.6	-6.1	-13.1
CCc1ccc(CN(C)CCc2ccccn2)cc1	-44.7	-7.2	20.8*	-5.5	-3.0
Cc1ccc(S(=O)(=O)N(C)C[C@H]2Oc3ccc(NC(=O)Cc4ccccc4)cc3C(=O)N([C@H](C)CO)C[C@@H]2C)cc1	-0.8	.	-0.8	16.1	66.2*
COc1cc(C2NC(=O)NC(C)=C2C(=O)OC2CCCC(C)C2)cc(Br)c1O (configuration not stated)	4.6	-19.8	-1.9	0.2	45.8*
SMILES	AF4-AF9 inh	CaV13 FRET inh	SIRT5 block	S100A4 MyoIIA	DENV2 CPE rescue
CC(C)NC(=O)N(C)C[C@H]1Oc2c(NS(C)(=O)=O)cccc2C(=O)N([C@@H](C)CO)C[C@@H]1C	-2.8	.	-3.4	38.3	-6.2
C[C@@H]1CN([C@H](C)CO)C(=O)c2cccc(NC(=O)c3ccncc3)c2O[C@@H]1CN(C)C(=O)Nc1ccccc1	-0.5	.	6.2	15.1	54.2*
CN1C[C@H]2[C@@H](c3ccccc31)[C@@H](CO)N2C(=O)C1CCCC1	2.0	.	-14.1	-4.3	26.7*
Cc1ccccc1S(=O)(=O)N1CCCc2nc(C)c(C)cc21	-3.5	-5.1	.	7.8	-6.7
CC(C(=O)Nc1cccc(S(=O)(=O)N2CCOCC2)c1)N1CCN(c2ccc(F)cc2)CC1 (configuration not stated)	5.7	-4.1	16.1*	-2.2	-3.8
CCS(=O)(=O)N1CCCC(C(=O)NCCc2ccccc2)C1 (configuration not stated)	.	-5.6	.	.	.
CN(C)C(=O)C[C@H]1C[C@@H]2c3cc(NS(C)(=O)=O)ccc3O[C@@H]2[C@@H](CO)O1	-0.5	.	-0.3	-9.5	10.3
CCN(C[C@@H]1N[C@@H](CO)[C@H]1c1ccc(-c2ccccc2)cc1)C(=O)COC	0.8	.	7.8	3.9	23.6*
COc1cccc(/C=C/C(=O)NCCc2ccc(OC)c(OC)c2)c1	-22.9	-4.7	.	2.8	99.5*
C[C@H]1CN([C@@H](C)CO)C(=O)c2cccc(NC(=O)NC3CCCCC3)c2O[C@@H]1CN(C)S(=O)(=O)c1ccc(Cl)cc1	1.8	.	-2.8	1.5	26.8*
O=C(C[C@@H]1CC[C@@H](NC(=O)Cc2cccnc2)[C@H](CO)O1)Nc1ccc(-c2ccccc2)cc1	-11.3	.	6.7	127.1*	?
C[C@@H]1CN([C@H](C)CO)C(=O)c2cc(NS(=O)(=O)c3cccs3)ccc2O[C@@H](C)CCCCO[C@H]1CN(C)C(=O)NC1CCCCC1	-1.4	.	3.0	-7.9	0.8
O=S(=O)(c1cccc(NC(=S)N2CCN(c3ccc(F)cc3)CC2)c1)C(F)F	-3.1	4.3	30.0*	-21.7	.
O=C(CCn1c(=O)c2sccc2n(Cc2cc(=O)n3ccccc3n2)c1=O)NCc1ccco1	.	-8.1	.	.	.
